Published values of several laboratories.
Protocols differ between the studies behind these lines.

With `CN1C(=O)c2ccccc2[S@+]([O-])c2ccc(C(=O)NCCc3cccs3)cc21` the AUC(0-t) was 7800 ng·h/mL (male C57BL/6 mouse, plasma; intraperitoneal, 30 mg/kg, single dose).
`C=CC(=O)N1CC2CC(n3nc(-c4ccc(C(=O)Nc5ccccn5)cc4)c4c(N)ncnc43)CC2C1` (stereo not drawn) gave an AUC(0-t) of 588 ng·h/mL (SCID mouse, plasma; oral, 3 mg/kg).
With `CC[C@H](C)[C@@H]1NC(=O)[C@@](C)(NC(=O)[C@H](CCCNC(=N)N)NC(=O)[C@H](CC(C)C)NC(=O)[C@@H](NC(=O)[C@H](CCC(N)=O)NC(=O)[C@H](CC(C)C)NC(C)=O)[C@@H](C)O)CCCC=CCCC[C@@](C)(C(=O)N[C@@H](CC(C)C)C(=O)N[C@@H](Cc2ccc3ccccc3c2)C(N)=O)NC(=O)[C@H](CCCNC(=N)N)NC(=O)[C@H](CCC(N)=O)NC1=O` the AUC(0-t) was 124000 ng·h/mL (male BALB/c mouse, plasma; intravenous, 5 mg/kg).
For `CCn1ncc2c(Nc3ccc(OC(F)(F)F)cc3)ncnc21`, the AUC(0-t) was 201 ng·h/mL (male BALB/c mouse, plasma; oral, 20 mg/kg).
`NC(=O)c1cc(Oc2ccc(NC(=O)Nc3ccc(Cl)c(C(F)(F)F)c3)c(F)c2)cc[n+]1[O-]` gave an AUC(0-t) of 65 ng·h/mL (mouse, plasma; oral, 10 mg/kg, single dose).
`NS(=O)(=O)c1ccc(-c2cc(Nc3ccc(OC(F)(F)F)cc3)ncn2)cc1` has an AUC(0-t) of 9390 ng·h/mL (male BALB/c mouse, plasma; oral, 20 mg/kg).
The AUC(0-t) of `COc1ccc(C(O)COc2ccc(-c3csc(-c4ccc(OCC(O)c5ccc(OC)c(OC)c5)cc4)n3)cc2)cc1OC` (stereo not drawn) is reported as 4700 ng·h/mL (C57BL/6 mouse, plasma; intravenous, 3 mg/kg).
For `Cc1nc(-c2cnc(NC(C)C)n(C)c2=O)ccc1Oc1ccnc(-c2cnn(C)c2)c1`, the AUC(0-t) was 29000 ng·h/mL (female mouse, plasma; oral, 3.75 mg/kg, single dose).
`CCc1cc(OC)c2nccc(N3CCc4c(cc(Cn5ccnc5)cc4-c4cn(C)nc4C(F)(F)F)C3=O)c2c1` gave an AUC(0-t) of 106000 ng·h/mL (male CD-1 mouse, plasma; oral, 50 mg/kg).
`CS(=O)(=O)CCNCc1ccc(-c2ccc3ncnc(Nc4ccc(OCc5cccc(F)c5)c(Cl)c4)c3c2)o1` gave an AUC(0-t) of 34100 ng·h/mL (nude mouse, plasma; oral, 50 mg/kg, single dose).
`CN1CCC(N2CCN(c3nccc4[nH]c(-c5ccc(F)c(F)c5)nc34)CC2)CC1` gave an AUC(0-t) of 6.63 µM·h (BALB/c mouse, blood; oral, 20 mg/kg).
`Cc1ccc2cncc(N3CCc4c(cc(Cn5ccnc5)cc4-c4cn(C)nc4C(F)(F)F)C3=O)c2c1` gave an AUC(0-t) of 3840 ng·h/mL (male CD-1 mouse, plasma; intravenous, 3 mg/kg).
For `CN1CCN(c2nccc3nc(-c4ccc(F)c(F)c4)[nH]c23)CC1`, the AUC(0-t) was 3.25 µM·h (mouse, blood; oral, 5 mg/kg).
With `CCOc1ccc(Cc2cc([C@@H]3O[C@H](CO)[C@@H](O)[C@H](O)[C@H]3O)ccc2Cl)cc1` the AUC(0-t) was 457 ng·h/mL (male C57BL/6 mouse, plasma; oral, 1 mg/kg).
With `CNC(=O)c1cc(OC)cc2c(N3CCc4c(cc(Cn5ccnc5)cc4-c4cn(C)nc4C(F)(F)F)C3=O)ccnc12` the AUC(0-t) was 144000 ng·h/mL (male CD-1 mouse, plasma; oral, 50 mg/kg).
With `C[C@H](NC(=O)C(C)(C)Oc1ccc(C(F)(F)F)cn1)[C@@H](Cc1ccc(Cl)cc1)c1cccc(C#N)c1` the AUC(0-t) was 5.3 µM·h (mouse, plasma; oral, 6 µmol/kg, single dose).
The AUC(0-t) of `COc1nc(-c2cc(C)c(N[C@@H](C)c3c(F)cc(F)cc3F)nn2)ccc1-n1cnc(C)c1` is reported as 7960 ng·h/mL (male CD-1 mouse, plasma; oral, 5 mg/kg, single dose).
For `O=S(=O)(c1ccc(-c2ccc3nccc(Nc4ccncn4)c3c2)cc1)N1CCOCC1`, the AUC(0-t) was 120 ng·h/mL (female BALB/c mouse, brain; intraperitoneal, 10 mg/kg).
The AUC(0-t) of `CN1CCC[C@H](CN2c3ccccc3Sc3ccccc32)C1.Cl` is reported as 6920 ng·h/mL (mouse, plasma; intraperitoneal, 32 mg/kg, single dose).
The AUC(0-t) of `COc1ccc2nccc(N3CCc4c(cc(Cn5ccnc5)cc4-c4cn(C)nc4C(F)(F)F)C3=O)c2c1` is reported as 1840 ng·h/mL (male CD-1 mouse, plasma; intravenous, 3 mg/kg).
With `CN1CCN(C2CCN(c3nccc4[nH]c(-c5cc(F)cc(F)c5)nc34)CC2)CC1` the AUC(0-t) was 11.8 µM·h (BALB/c mouse, blood; oral, 20 mg/kg).
`CNCCN(C)c1cc(C#N)cc(CCc2cc(C)cc(N)n2)c1` has an AUC(0-t) of 180 ng·h/mL (male BALB/c mouse, plasma; intravenous, 2 mg/kg).
For `COc1nc(-c2cc(C)c(N[C@@H](C)c3ccc(F)cc3)nn2)ccc1-n1cnc(C)c1`, the AUC(0-t) was 4020 ng·h/mL (male CD-1 mouse, plasma; intravenous, 1 mg/kg, single dose).
`CCOC(=O)c1sc(Nc2ncccn2)nc1-c1ccccn1` has an AUC(0-t) of 195 ng·h/mL (male CD-1 mouse, plasma; oral, 10 mg/kg).
With `COc1ccc2nc(-c3ccccn3)c(N(C)c3ccc(F)cc3)n2c1` the AUC(0-t) was 953 ng·h/mL (male CD-1 mouse, plasma; oral, 50 mg/kg, fasted).
With `CCc1cc(C(=O)NC)c2nccc(N3CCc4c(cc(Cn5ccnc5)cc4-c4cn(C)nc4C(F)(F)F)C3=O)c2c1` the AUC(0-t) was 527000 ng·h/mL (male CD-1 mouse, plasma; oral, 150 mg/kg).
The AUC(0-t) of `CN1CCN(CC2CCN(c3cncc4[nH]c(-c5cc(F)cc(F)c5)nc34)CC2)CC1` is reported as 0.967 µM·h (mouse, blood; intravenous, 2 mg/kg).
With `CC(C)(C)c1cc(NC(=O)Nc2ccc(Oc3ccnc4[nH]c(=O)cnc34)cc2F)n(-c2ccccc2)n1` the AUC(0-t) was 416 µM·h (BALB/c mouse, plasma; oral, 10 mg/kg).
For `Fc1ccc(-c2nc3c(N4CCC(CN5CCOCC5)CC4)nccc3[nH]2)cc1F`, the AUC(0-t) was 4.17 µM·h (mouse, blood; intravenous, 2 mg/kg).
`Cc1ccc(NC(=O)c2ccc(CN3CCN(C)CC3)cc2)cc1Nc1nccc(-c2cncc(-c3oncc3C)c2)n1` has an AUC(0-t) of 37800 ng·h/mL (male C57BL/6 mouse, plasma; oral, 100 mg/kg/day).
